How the values were obtained:
[1] = test system: P388; assay: Antitumor activity against mouse P388 cells allografted in CD2F1 mouse assessed as increase in mouse survival at 7.5 mg/kg, ip of total 9 doses starting 24 hrs post tumor inoculation measured on day 5 of inoculation relative to control; assay type: functional; settings: route intraperitoneal
In short: (§1)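 Male CD2F1 mice inoculated ip with 6×10^6 P388 leukemia cells. Dosing was ip as a suspension in distilled water–Tween 80, nine daily doses starting 24 h after inoculation. Activity was read as median survival time of treated vs control mice (% T/C); % T/C ≥ 120 was considered significant. Groups were 6 mice.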

[2] = test system: Mus musculus; assay: Toxicity in mouse P388 cells allografted CD2F1 mouse assessed as body weight loss at 15 mg/kg, ip of total 9 doses starting 24 hrs post tumor inoculation measured on day 5 of inoculation relative to control; assay type: organism-based; parameters: dose 15 mg/kg, route intraperitoneal; settings: in vivo
In short: (§2)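 Male CD2F1 mice inoculated ip with 6×10^6 P388 leukemia cells. Compounds given ip as distilled water–Tween 80 suspension, nine daily doses starting 24 h after inoculation; six mice per dose group. Treated-minus-control body-weight change (T − C) and toxicity-day survivors recorded on day 5 (4 days after first dose).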

[3] = test system: Mus musculus; assay: Toxicity in mouse P388 cells allografted CD2F1 mouse assessed as body weight loss at 7.5 mg/kg, ip of total 9 doses starting 24 hrs post tumor inoculation measured on day 5 of inoculation relative to control; assay type: organism-based; parameters: dose 7.5 mg/kg, route intraperitoneal; settings: in vivo; in short: as §2
[4] = test system: Mus musculus; assay: Toxicity in mouse P388 cells allografted CD2F1 mouse assessed as body weight loss at 120 mg/kg, ip of total 9 doses starting 24 hrs post tumor inoculation measured on day 5 of inoculation relative to control; assay type: organism-based; parameters: dose 120 mg/kg, route intraperitoneal; settings: in vivo; in short: as §2
[5] = test system: Mus musculus; assay: Toxicity in mouse P388 cells allografted CD2F1 mouse assessed as body weight loss at 60 mg/kg, ip of total 9 doses starting 24 hrs post tumor inoculation measured on day 5 of inoculation relative to control; assay type: organism-based; parameters: dose 60 mg/kg, route intraperitoneal; settings: in vivo; in short: as §2
[6] = test system: P388; assay: Antitumor activity against mouse P388 cells allografted in CD2F1 mouse assessed as increase in mouse survival at 15 mg/kg, ip of total 9 doses starting 24 hrs post tumor inoculation measured on day 5 of inoculation relative to control; assay type: functional; settings: route intraperitoneal; in short: as §1
[7] = test system: Mus musculus; assay: Toxicity in mouse P388 cells allografted CD2F1 mouse assessed as mouse survival at 7.5 mg/kg, ip of total 9 doses starting 24 hrs post tumor inoculation measured on day 5 of inoculation relative to control; assay type: organism-based; parameters: dose 7.5 mg/kg, route intraperitoneal; settings: in vivo
In short: (§3)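 Male CD2F1 mice bearing ip P388 leukemia (6×10^6 cells) were dosed ip with nine daily doses in distilled water–Tween 80 suspension, starting 24 h after inoculation. Survivors per group of 6 were counted on day 5, i.e. 4 days after the first dose. Body-weight change of treated minus control mice was also recorded.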

[8] = test system: P388; assay: Antitumor activity against mouse P388 cells allografted in CD2F1 mouse assessed as increase in mouse survival at 30 mg/kg, ip of total 9 doses starting 24 hrs post tumor inoculation measured on day 5 of inoculation relative to control; assay type: functional; settings: route intraperitoneal; in short: as §1
[9] = test system: Mus musculus; assay: Toxicity in mouse P388 cells allografted CD2F1 mouse assessed as mouse survival at 30 mg/kg, ip of total 9 doses starting 24 hrs post tumor inoculation measured on day 5 of inoculation relative to control; assay type: organism-based; parameters: dose 30 mg/kg, route intraperitoneal; settings: in vivo; in short: as §3
[10] = test system: Mus musculus; assay: Toxicity in mouse P388 cells allografted CD2F1 mouse assessed as mouse survival at 15 mg/kg, ip of total 9 doses starting 24 hrs post tumor inoculation measured on day 5 of inoculation relative to control; assay type: organism-based; parameters: dose 15 mg/kg, route intraperitoneal; settings: in vivo; in short: as §3
[11] = test system: P388; assay: Antitumor activity against mouse P388 cells allografted in CD2F1 mouse assessed as increase in mouse survival at 60 mg/kg, ip of total 9 doses starting 24 hrs post tumor inoculation measured on day 5 of inoculation relative to control; assay type: functional; settings: route intraperitoneal; in short: as §1
[12] = test system: Mus musculus; assay: Toxicity in mouse P388 cells allografted CD2F1 mouse assessed as body weight loss at 30 mg/kg, ip of total 9 doses starting 24 hrs post tumor inoculation measured on day 5 of inoculation relative to control; assay type: organism-based; parameters: dose 30 mg/kg, route intraperitoneal; settings: in vivo; in short: as §2
[13] = test system: Mus musculus; assay: Toxicity in mouse P388 cells allografted CD2F1 mouse assessed as mouse survival at 12.5 mg/kg, ip of total 9 doses starting 24 hrs post tumor inoculation measured on day 5 of inoculation relative to control; assay type: organism-based; parameters: dose 12.5 mg/kg, route intraperitoneal; settings: in vivo; in short: as §3
[14] = test system: P388; assay: Antitumor activity against mouse P388 cells allografted in CD2F1 mouse assessed as increase in mouse survival at 100 mg/kg, ip of total 9 doses starting 24 hrs post tumor inoculation measured on day 5 of inoculation relative to control; assay type: functional; settings: route intraperitoneal; in short: as §1
[15] = test system: Mus musculus; assay: Toxicity in mouse P388 cells allografted CD2F1 mouse assessed as mouse survival at 100 mg/kg, ip of total 9 doses starting 24 hrs post tumor inoculation measured on day 5 of inoculation relative to control; assay type: organism-based; parameters: dose 100 mg/kg, route intraperitoneal; settings: in vivo; in short: as §3
[16] = test system: Mus musculus; assay: Toxicity in mouse P388 cells allografted CD2F1 mouse assessed as mouse survival at 50 mg/kg, ip of total 9 doses starting 24 hrs post tumor inoculation measured on day 5 of inoculation relative to control; assay type: organism-based; parameters: dose 50 mg/kg, route intraperitoneal; settings: in vivo; in short: as §3
[17] = test system: P388; assay: Antitumor activity against mouse P388 cells allografted in CD2F1 mouse assessed as increase in mouse survival at 12.5 mg/kg, ip of total 9 doses starting 24 hrs post tumor inoculation measured on day 5 of inoculation relative to control; assay type: functional; settings: route intraperitoneal; in short: as §1
[18] = test system: Mus musculus; assay: Toxicity in mouse P388 cells allografted CD2F1 mouse assessed as mouse survival at 25 mg/kg, ip of total 9 doses starting 24 hrs post tumor inoculation measured on day 5 of inoculation relative to control; assay type: organism-based; parameters: dose 25 mg/kg, route intraperitoneal; settings: in vivo; in short: as §3
[19] = test system: Mus musculus; assay: Toxicity in mouse P388 cells allografted CD2F1 mouse assessed as body weight loss at 50 mg/kg, ip of total 9 doses starting 24 hrs post tumor inoculation measured on day 5 of inoculation relative to control; assay type: organism-based; parameters: dose 50 mg/kg, route intraperitoneal; settings: in vivo; in short: as §2
[20] = test system: P388; assay: Antitumor activity against mouse P388 cells allografted in CD2F1 mouse assessed as increase in mouse survival at 50 mg/kg, ip of total 9 doses starting 24 hrs post tumor inoculation measured on day 5 of inoculation relative to control; assay type: functional; settings: route intraperitoneal; in short: as §1
[21] = test system: Mus musculus; assay: Toxicity in mouse P388 cells allografted CD2F1 mouse assessed as body weight loss at 12.5 mg/kg, ip of total 9 doses starting 24 hrs post tumor inoculation measured on day 5 of inoculation relative to control; assay type: organism-based; parameters: dose 12.5 mg/kg, route intraperitoneal; settings: in vivo; in short: as §2
[22] = test system: Mus musculus; assay: Toxicity in mouse P388 cells allografted CD2F1 mouse assessed as body weight loss at 100 mg/kg, ip of total 9 doses starting 24 hrs post tumor inoculation measured on day 5 of inoculation relative to control; assay type: organism-based; parameters: dose 100 mg/kg, route intraperitoneal; settings: in vivo; in short: as §2
[23] = test system: Mus musculus; assay: Toxicity in mouse P388 cells allografted CD2F1 mouse assessed as mouse survival at 200 mg/kg, ip of total 9 doses starting 24 hrs post tumor inoculation measured on day 5 of inoculation relative to control; assay type: organism-based; parameters: dose 200 mg/kg, route intraperitoneal; settings: in vivo; in short: as §3
[24] = test system: P388; assay: Antitumor activity against mouse P388 cells allografted in CD2F1 mouse assessed as increase in mouse survival at 25 mg/kg, ip of total 9 doses starting 24 hrs post tumor inoculation measured on day 5 of inoculation relative to control; assay type: functional; settings: route intraperitoneal; in short: as §1
[25] = test system: Mus musculus; assay: Toxicity in mouse P388 cells allografted CD2F1 mouse assessed as body weight loss at 200 mg/kg, ip of total 9 doses starting 24 hrs post tumor inoculation measured on day 5 of inoculation relative to control; assay type: organism-based; parameters: dose 200 mg/kg, route intraperitoneal; settings: in vivo; in short: as §2
[26] = test system: P388; assay: Antitumor activity against mouse P388 cells allografted in CD2F1 mouse assessed as increase in mouse survival at 200 mg/kg, ip of total 9 doses starting 24 hrs post tumor inoculation measured on day 5 of inoculation relative to control; assay type: functional; settings: route intraperitoneal; in short: as §1
[27] = test system: Mus musculus; assay: Toxicity in mouse P388 cells allografted CD2F1 mouse assessed as body weight loss at 25 mg/kg, ip of total 9 doses starting 24 hrs post tumor inoculation measured on day 5 of inoculation relative to control; assay type: organism-based; parameters: dose 25 mg/kg, route intraperitoneal; settings: in vivo; in short: as §2

`CCCCOc1ccc(-c2c(COC(=O)NC)c(COC(=O)NC)c(C)n2C)cc1` gave a T/C [1] of 137%, an Activity [2] of 2.1 g and an Activity [3] of 1.3 g. It also gave an Activity [4] of 3.4 g, an Activity [5] of 4.1 g and a T/C [6] of 146%. The Activity [7] was “Non-toxic”, the T/C [8] was 144% and the Activity [9] was “Non-toxic”. For the same compound, the Activity [10] was “Non-toxic”, the T/C [11] was 90% and the Activity [12] was 2.8 g.

`CNC(=O)OCc1c(COC(=O)NC)c(-c2ccc(S(C)(=O)=O)cc2)n(C)c1C` was tested, and the Activity [13] was “Non-toxic”, the T/C [14] was 180% and the Activity [15] was “Non-toxic”. The Activity [16] was “Non-toxic”, the T/C [17] was 136% and the Activity [18] was “Non-toxic”. The Activity [19] was 1.1 g, the T/C [20] was 162% and the Activity [21] was 0.4 g. For the same compound, the Activity [22] was 2.1 g, the Activity [23] was “Non-toxic” and the T/C [24] was 144%. The Activity [25] was 3.7 g, the T/C [26] was 198% and the Activity [27] was 0.8 g.
